One data set concerns L1210. Briefly: Compound was tested for inhibition of L1210 cell growth. The data set is classed as functional, cell-based. As to conditions: Mus musculus. A digest of the protocol: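 Exponentially growing L1210 mouse leukemia cells seeded at (2.0–2.5) × 10^4/mL in RPMI-1640 with 10% dialyzed fetal bovine serum. Compound added in phosphate-buffered saline. Incubated 72 h at 37 °C, 5% CO2, humidified. Cells counted with a Coulter counter. IC50 taken from 1 or 2 experiments.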

The nature of data set [1]: Ratio of relative Vmax to that of Km values. Format: ADME.
The nature of data set [2]: Relative maximal velocity (Vmax) as folylpolyglutamate synthetase substrate of the compound. Format: ADME.

As for `N#Cc1nc(CNc2ccc(C(=O)NC(CCC(=O)O)C(=O)O)cc2)cnc1N` (stereo not given), half-maximal inhibition in the data set on L1210 (IC50) required 217 µM. The Ratio in data set [1] turned out to be 0.7. Also, the “Relative Vmax” value in data set [2] amounted to 1.06.

In the case of `NC(=O)c1nc(CNc2ccc(C(=O)NC(CCC(=O)O)C(=O)O)cc2)cnc1N` (stereo not given), the IC50 – broadly, the midpoint of a concentration-inhibition curve – with L1210 was determined as 5.5 µM. Besides, the Ratio in data set [1] was found to be 1.52. The “Relative Vmax” value in data set [2] was 0.99.

In the data set with L1210, `NC(=O)c1nc(CN(C=O)c2ccc(C(=O)NC(CCC(=O)O)C(=O)O)cc2)cnc1N` (stereo not given) gave an IC50 of 85 µM. Also, the Ratio in data set [1] is 2.6. Also, the “Relative Vmax” value in data set [2] is given as 1.84.

Turning to `Nc1nc(N)c2nc(CNc3ccc(C(=O)N[C@@H](CCC(=O)O)C(=O)O)cc3)cnc2n1` [AMINOPTERIN], the Ratio in data set [1] was determined as 10.1. Moreover, the “Relative Vmax” value in data set [2] came out at 1.59.

On to `Nc1nc2ncc(CNc3ccc(C(=O)N[C@@H](CCC(=O)O)C(=O)O)cc3)nc2c(=O)[nH]1` [FOLIC ACID], for which the Ratio in data set [1] is 1. Moreover, the “Relative Vmax” value in data set [2] is on record as 1.

For `CN(Cc1cnc2nc(N)nc(N)c2n1)c1ccc(C(=O)N[C@@H](CCC(=O)O)C(=O)O)cc1` [METHOTREXATE], in data set [1], the Ratio turned out to be 0.9. The “Relative Vmax” value in data set [2] was 0.99.

For the origin of these results see ChEMBL document CHEMBL1125814, “Folic acid analogues lacking the 2-carbon are substrates for folylpolyglutamate synthetase and inhibit cell growth” (J Med Chem, 1991).
